# PG9 binder – binders of HIV-1 gp120 antibody PG9, primary screen, biochemical, TR-FRET. HIV-1 gp120 / PG9 antibody interaction. TR-FRET gp120-PG9 antibody binding. inhibition, % at 6.7 µM. hit rate 0.43% among 360,000; in the data active means inhibition above about 8.5%
# MC4R barr agon – MC4R agonists recruiting beta-arrestin, primary screen, cell-based, luminescence, agonist arm of biased-ligand search | Melanocortin receptor 4 (Homo sapiens), P32245 | U2OS MC4R beta-arrestin complementation; percent of melanotan II response, DMSO zero | activation, % at 8.9 µM | hit rate 0.98% among 360,000;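 active means activation above a per-plate cutoff, the mean activation of sample wells on that plate plus 3 SD, cut at about 8% in these data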
# MC4R antagonist – MC4R antagonists of cAMP signaling, primary screen, cell-based, TR-FRET, antagonist arm of biased-ligand search. MC4R-expressing cells, MTII-stimulated cAMP, LANCE TR-FRET. inhibition, % at 6.5 µM. hit rate 0.48% among 360,000. AID 540295, 2011;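 active means inhibition above its plate's cutoff, the mean of tested wells on that plate plus 3 SD, cut at about 29% in these data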
#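 Assay system: human MC4R-expressing U2OS cells; reagent: Melanotan II stimulation of cells; dosing: 6.5 µM single dose; timing: compound 30 min, challenge 1 h, detection 1 h; signal: TR-FRET cAMP assay; replicates: one well per compound, no replicates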
# NTR1 ag – agonists of human NTR1, primary screen, imaging, U2OS cells, beta-arrestin-GFP, high content; Neurotensin receptor type 1 (Homo sapiens), P30989; NTR1-U2OS beta-arrestin-GFP spot imaging, agonist mode; activation, % at 20 µM; hit rate 0.17% among 330,000; AID 493036, 2011;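 active means activation at or above 40% of the spot to cytoplasm intensity ratio, with at least 20 cells analyzed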
# NR1D1 modulator – modulators of Rev-erb alpha DNA binding, primary screen, biochemical, FITC-DNA, fluorescence polarization, uHTS. Nuclear receptor subfamily 1 group D member 1 (Homo sapiens), P20393. Rev-erbα–FITC-DNA binding, 90 min. activity, % at 10 µM. hit rate 0.79% among 370,000;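 active means activity above about 14%, limit read from the data; passing the limit was not always enough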
# Target sequence (P20393 whole entry, looked up): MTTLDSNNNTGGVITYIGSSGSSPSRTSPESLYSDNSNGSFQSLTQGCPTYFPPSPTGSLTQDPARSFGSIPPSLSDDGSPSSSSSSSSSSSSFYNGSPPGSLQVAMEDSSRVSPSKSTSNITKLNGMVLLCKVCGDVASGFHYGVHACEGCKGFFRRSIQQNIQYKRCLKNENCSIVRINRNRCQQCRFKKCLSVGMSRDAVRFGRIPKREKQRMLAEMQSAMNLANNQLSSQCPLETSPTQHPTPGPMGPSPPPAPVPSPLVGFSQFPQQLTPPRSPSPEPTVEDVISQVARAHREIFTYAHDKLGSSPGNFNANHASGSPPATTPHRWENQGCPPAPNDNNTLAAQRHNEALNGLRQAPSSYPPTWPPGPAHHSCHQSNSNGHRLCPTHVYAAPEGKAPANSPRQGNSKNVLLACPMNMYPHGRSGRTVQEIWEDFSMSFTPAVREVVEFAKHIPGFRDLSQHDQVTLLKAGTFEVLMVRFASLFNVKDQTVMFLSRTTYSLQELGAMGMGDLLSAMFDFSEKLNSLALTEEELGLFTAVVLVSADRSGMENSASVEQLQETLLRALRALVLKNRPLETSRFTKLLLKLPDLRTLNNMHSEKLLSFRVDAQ
# NTR1 ag conf – NTR1 agonists, single-dose retest, confirmation, imaging, U2OS cells, beta-arrestin-GFP, single concentration; AID 504550, 2011; shares compounds with NTR1 ag; activation, % at 20 µM; NTR1-U2OS beta-arrestin-GFP translocation imaging; hit rate 38% among 480;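 active means mean activation at 20 µM of at least 40%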
# A number is an active result; – = inactive; · = not tested or not shown. Most compounds without a hit are left out; they make up all but 2.5% or so of the library.
SMILES,PG9 binder,MC4R barr agon,MC4R antagonist,NTR1 ag,NR1D1 modulator,NTR1 ag conf
Cc1ccc(C)c(NS(=O)(=O)c2ccc3c(c2)Cc2cc(S(=O)(=O)Nc4cc(C)ccc4C)ccc2-3)c1,–,8.8,–,·,–,·
Cc1c(C)c(C)c(S(=O)(=O)N2CCSCC2)c(C)c1C,–,–,–,–,–,·
NC(=O)c1c(N)[nH]c(C(=O)c2ccccc2)c1-c1ccccc1Cl,–,·,·,·,–,·
NC[C@H]1O[C@H](O[C@H]2[C@H](O)[C@@H](O[C@H]3O[C@H](CO)[C@@H](O)[C@H](N)[C@H]3O)[C@H](N)C[C@@H]2N)[C@H](N)[C@@H](O)[C@@H]1O,·,·,·,·,–,·
CCOC(=O)c1ccc([N+](=O)[O-])c(CS(=O)(=O)c2ccc(Cl)cc2)c1,–,–,–,–,–,·
O=C(COC(=O)c1n[nH]c2ccccc12)Nc1ccc(Cl)cc1[N+](=O)[O-],–,9.1,–,–,–,·
Cc1ccccc1CN1CCCCC(NC(=O)c2ccc(-c3ccccc3)cc2)C1=O (stereo unspecified),·,·,·,·,–,·
COc1cc2c(cc1OC)C(SC)=NC(C)(C)C2,–,–,–,48.3,·,80.3
O=C(Nc1ccc(Oc2c(F)c(F)c(F)c(F)c2F)cc1)OC1CCN2Cc3ccccc3N=C12 (stereo unspecified),·,9.3,–,40.5,·,54.0
O=C(NCCOc1nc(N2CCCCC2)nc(N2CCCCC2)n1)Nc1ccccc1,–,–,–,–,–,·
O=S(=O)(c1ccc(S(=O)(=O)N(Cc2ccccc2)Cc2ccco2)cc1)N1CCCC1,–,8.5,–,–,–,·
COc1ccc(-c2ccc(C(=O)C3CC3)cc2)cc1,–,–,–,–,–,·
O=C(Nc1ccccc1Cl)O[C@@H]1CC[C@@]23CCCN2C(=O)CCC[C@H]3C1,·,·,·,·,–,·
O=C(N[C@@H]1C/C=C\C[C@H](CC(=O)N(CCO)Cc2ccccc2)C(=O)NC[C@@H](c2ccccc2)OC1=O)OCC1c2ccccc2-c2ccccc21,–,–,–,–,–,·
COc1ccc(CNC(=O)COC(=O)/C=C/c2cccc(Cl)c2)cc1,–,8.3,–,–,–,·
O=C(/C=C/c1ccc(OCCCF)cc1)Nc1ccnc(-c2ccncc2)n1,–,–,–,56,–,–
Cc1ccc(-c2nc(Nc3cccc(O)c3)c3ccccc3n2)cc1,–,–,–,56.9,–,44.5
COc1ccccc1NC(=O)NC(=O)c1ccccc1,–,8.8,–,–,–,·
COc1cc(CC(NC(C)=O)C(=O)NC2CCN(C(=O)Nc3ccccc3C)CC2)cc(OC)c1 (stereo unspecified),–,–,–,42.5,–,–
CN1[C@@H](Cc2ccccc2)COc2cc(N3CCCC3)ccc2S1(=O)=O,·,·,·,·,–,·
CCOC(=O)COc1ccc(/C=C/[N+](=O)[O-])c(OCC(=O)OCC)c1,–,–,–,74,–,69
CCOC(=O)[C@@]12CCCC=C1N(CCc1ccc(Cl)cc1)C(=O)[C@H]2CC(=O)NCc1cccc2ccccc12,·,·,·,·,–,·
Cc1ccc(-c2nc3c(c(=O)[nH]c(=O)n3Cc3ccccc3)n2C)s1,·,·,·,–,·,·
CCCC[C@H](C(=O)N(C)c1cccc(OC)c1)[C@@H](O)c1ccc(Cl)cc1,·,·,·,·,–,·
Oc1ccccc1/C=N/Nc1cc(N2CCCC2)nc(N2CCCC2)n1,–,–,–,40.4,–,–
SMILES,PG9 binder,MC4R barr agon,MC4R antagonist,NTR1 ag,NR1D1 modulator,NTR1 ag conf
N#CCC[C@@H]1CC[C@]2(CCCN(S(=O)(=O)c3ccccc3)C2)O1,·,·,·,·,–,·
O=C(c1ccc(Cl)cc1)C(CN1CCCCC1)c1ccccc1 (stereo unspecified),–,–,–,49.5,–,60.1
Cc1ccc(SCc2ccc(C(=O)Nc3cccc([N+](=O)[O-])c3)cc2)cc1,–,27.0,–,–,–,·
NS(=O)(=O)c1ccc(OCCCN2CCC(C(O)(c3ccccc3)c3ccccc3)CC2)cc1,–,·,·,·,–,·
O=c1/c(=C\c2ccc(O)cc2)sc2nc(-c3ccccc3)c(-c3ccccc3)n12,–,–,–,45.7,–,–
Fc1ccc(NC(=S)Nc2cc(-c3ccccc3)[nH]n2)cc1Cl,–,–,–,–,–,·
Cn1ncc2c(Nc3cccc(Cl)c3)nc(Nc3cccc(Cl)c3)nc21,–,–,–,63.8,–,–
O=C(Nc1cccc(C(F)(F)F)c1)OCCCN1CCC2(CCC(c3ccccc3)CC2)C1=O (stereo unspecified),·,·,·,·,–,·
CN1CCN(CCCNC(=O)c2ccc(/C=C3\Sc4ccccc4N(Cc4ccccc4F)C3=O)cc2)CC1,–,8.9,–,·,–,·
O=[N+]([O-])c1ccc2[nH]cc(S(=O)(=O)N3CCN(c4cccc(Cl)c4)CC3)c2c1,–,–,–,41,–,–
COc1cccc(-c2nc(NCc3ccco3)c3ccccc3n2)c1O,–,18.2,–,–,–,·
COc1c(C(CC(C)C)OC(C)=O)ccc2c1C(=O)OCc1cc(C)cc(O)c1O2 (stereo unspecified),–,8.6,–,–,–,·
NS(=O)(=O)c1ccc(NC(=S)NC(=O)c2cccs2)cc1,–,–,–,–,–,·
Cc1cc2c(nc1C)CCCN2S(=O)(=O)c1c(C)noc1C,–,·,·,·,–,·
O=C(O)C1=CC[C@@H](c2ccc(Cl)cc2)N(S(=O)(=O)c2ccc(Cl)cc2)[C@H]1c1ccccc1,–,–,–,40,–,–
CC(=O)c1ccc(NC(=O)CSc2nc3[nH]ncc3c(=O)[nH]2)cc1,41.0,–,–,–,–,·
CC1(C)CC(=O)C(=Cc2cn(-c3ccccc3)nc2-c2ccc(Cl)cc2)C(=O)C1,–,–,–,63.0,–,83.4
CC(CN1CCCCC1)OC(=O)c1ccc(Cl)cc1 (stereo unspecified),–,–,–,–,–,·
C[C@@H](NC(=O)c1[nH]cnc1C(=O)Nc1ccc(Cl)cc1)c1ccccc1,–,–,–,44,–,54
O=C1ON=C(c2ccc(Cl)cc2)/C1=C/c1ccc(O)cc1,–,·,·,66,–,98
O=C(NC(=S)Nc1ccccc1N1CCCC1)c1ccc(F)cc1,–,–,–,–,–,·
N#Cc1cc(F)cc(OC[C@@H](O)CN2CCC(C(O)(c3ccccc3)c3ccccc3)CC2)c1,·,·,·,·,–,·

# Source: PubChem (several laboratories)
